# Tests used:
# Assay type in all cases: functional
# Erwinia = assay: Antibacterial activity against Erwinia aroideae at 50 mg/L after 24 hrs by agar well diffusion method; settings: read-out: DIZ
# Summary of the method: (§1)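 Bacteria plated as 0.8 mL of 24-h-old inoculum mixed into 60 mL sterile molten agar cooled to 45 °C, poured into three dishes. Wells bored with centres at least 24 mm apart. Test sample at 50 mg/L in DMSO added to wells. DMSO served as negative control and agricultural streptomycin sulfate as positive control. Read-out was inhibition zone diameter (mm).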
# Xanthomonas oryzae = assay: Antibacterial activity against Xanthomonas oryzae at 50 mg/L after 24 hrs by agar well diffusion method; settings: read-out: DIZ
# Xanthomonas axonopodis = assay: Antibacterial activity against Xanthomonas axonopodis at 50 mg/L after 24 hrs by agar well diffusion method; settings: read-out: DIZ; summary of the method: as §1
# Fusarium graminearum = assay: Antifungal activity against Gibberella zeae at 200 mg/L by plate growth rate method; settings: read-out: GI
# Summary of the method: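 Plate growth rate method: compound dissolved in DMSO, mixed into sterile PDA at 45 °C to 200 mg/L, plates poured. A 5 mm mycelium agar disc placed centrally; incubated at 28 °C in the dark until the untreated control covered the plate. Colony diameters measured; growth inhibition computed by Abbott's formula. Each compound tested three times.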
# Ralstonia solanacearum = assay: Antibacterial activity against Ralstonia solanacearum at 50 mg/L after 24 hrs by agar well diffusion method; settings: read-out: DIZ
# Rhizoctonia solani = assay: Antifungal activity against Rhizoctonia solani at 200 mg/L by plate growth rate method; settings: read-out: GI
# Summary of the method: (§2)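 Compound dissolved in DMSO and mixed into molten PDA at 45 °C at 200 mg/L, then plates allowed to set. A 5 mm mycelial agar disc was placed at the centre. Plates were incubated at 28 °C in the dark until the untreated control covered the plate. Colony diameters were measured and growth inhibition calculated by Abbott's formula. Each compound was tested three times.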
# Bacillus subtilis = assay: Antibacterial activity against Bacillus subtilis at 50 mg/L after 24 hrs by agar well diffusion method; settings: read-out: DIZ; summary of the method: as §1
# Cytospora mali = assay: Antifungal activity against Valsa mali at 200 mg/L by plate growth rate method; settings: read-out: GI; summary of the method: as §2
SMILES,zone of inhibition at 50 µg/mL (Erwinia) [mm],zone of inhibition at 50 µg/mL (Xanthomonas oryzae) [mm],zone of inhibition at 50 µg/mL (Xanthomonas axonopodis) [mm],inhibition of growth at 200 µg/mL (Fusarium graminearum) [%],zone of inhibition at 50 µg/mL (Ralstonia solanacearum) [mm],inhibition of growth at 200 µg/mL (Rhizoctonia solani) [%],zone of inhibition at 50 µg/mL (Bacillus subtilis) [mm],inhibition of growth at 200 µg/mL (Cytospora mali) [%]
CCn1cc(C(=O)O)c(=O)c2cc(F)c(N3CCN(C(=O)/C=C/c4ccco4)CC3)cc21,14.9,15.3,12.9,8,5.72,20,19.4,7
CCn1cc(C(=O)O)c(=O)c2cc(F)c(N3CCN(C(=O)c4oc5ccccc5c4C)CC3)cc21,5.94,5.44,5.24,45,3.56,65,6.99,33
CCn1cc(C(=O)O)c(=O)c2cc(F)c(N3CCN(C(=O)COc4ccc(Cl)cc4Cl)CC3)cc21,8.52,10,8.16,5,0.5,72,9.91,17
CCn1cc(C(=O)O)c(=O)c2cc(F)c(N3CCN(C(=O)c4cccnc4)CC3)cc21,9.19,7.94,6.58,11,1.06,12,8.74,17
CCn1cc(C(=O)O)c(=O)c2cc(F)c(N3CCN(C(=O)c4cc5ccccc5o4)CC3)cc21,11,8.35,8.66,7,8.56,17,11.2,9
CCn1cc(C(=O)O)c(=O)c2cc(F)c(N3CCNCC3)cc21 [NORFLOXACIN],21.5,22.2,17.7,18,19.3,0,30.5,27
CN[C@@H]1[C@H](O[C@H]2[C@H](O[C@H]3[C@H](O)[C@@H](O)[C@H](N=C(N)N)[C@@H](O)[C@@H]3N=C(N)N)O[C@@H](C)[C@]2(O)C=O)O[C@@H](CO)[C@H](O)[C@H]1O [STREPTOMYCIN],0.5,0.81,0.2,,17.3,,25,
CCn1cc(C(=O)O)c(=O)c2cc(F)c(N3CCN(C(=O)COc4ccc(OC)cc4)CC3)cc21,15.2,14.5,12.5,17,6.31,60,17.6,10
CCn1cc(C(=O)O)c(=O)c2cc(F)c(N3CCN(C(=O)COc4ccccc4)CC3)cc21,13.8,15.3,15,17,4.89,30,17.3,8
CCn1cc(C(=O)O)c(=O)c2cc(F)c(N3CCN(C(=O)COc4ccccc4C)CC3)cc21,13.4,14.2,10.7,20,6.22,34,15.3,19
CCn1cc(C(=O)O)c(=O)c2cc(F)c(N3CCN(C(=O)/C=C/c4ccccc4)CC3)cc21,10.8,11.7,12.1,5,4.64,29,15.2,9
CCn1cc(C(=O)O)c(=O)c2cc(F)c(N3CCN(C(=O)/C=C/c4ccc(OC)cc4)CC3)cc21,8.02,5.35,6.83,1,0,94,8.91,5
